# Bioassay records from PubChem.
# In the library only some 2.6% were active in any assay of this set; here they are far more common.
# Rad51 HR inh: human RAD51 strand exchange inhibitors, primary screen, biochemical, fluorescence | 200,000 compounds, 0.085% hits | hRad51 DNA strand exchange, fluorescence dequenching | AID 1385, 2008 | inhibition, % at 10 µM;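 active means inhibition above 40% at the single screening dose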;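 further: 0% = DMSO control wells and 100% = blanks with heterologous ssDNA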
#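 System: human Rad51 nucleoprotein filaments preassembled on unlabelled ssDNA. Reagent: labelled 47-mer dsDNA for strand exchange. Schedule: 30-min compound preincubation and 15-min exchange, both room temperature. Measured by: FRET fluorescence dequenching, excitation 485 nm, emission 520 nm. Read-out: Fluorescence-based percent inhibition, control- and blank-normalised. Benchmarks: plate controls and plate blanks.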
# CHT PAM: CHT positive allosteric modulators, primary screen, cell-based, membrane potential dye, choline EC20; High affinity choline transporter 1 (Homo sapiens), Q9GZV3; CHT-expressing cells; stronger effect = higher value; LV-AA mutant CHT in HEK293 cells; B-score at 10 µM; 310,000 compounds, 0.49% hits; AID 488977, 2010;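 active means initial fluorescence not abnormally high and integrated response B-score, plate-corrected, over 3 SD above library mean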
# CHT block: inhibitors of human choline transporter CHT | AID 488975, 2010 | 310,000 compounds, 0.86% hits | B-score at 10 µM | CHT-expressing cells, membrane potential dye, choline response; stronger effect = lower value | High affinity choline transporter 1 (Homo sapiens), Q9GZV3;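 active means B-score over 3 SD under the library average, and starting fluorescence ratio not unusually high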;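 further: choline stimulus applied at its EC90 after an EC20 pre-addition; B-score computed on integrated fluorescence ratio after choline addition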
# KCC2 mod: KCC2 cotransporter modulators, thallium flux, primary screen, cell-based, HEK293 KCC2, FluoZin-2 fluorescence, MLSMR | B-score of Tl+ flux slope (higher = more flux/activation; lower = inhibition) at 10 µM | Solute carrier family 12 member 5 (Homo sapiens), Q9H2X9 | KCC2 cells, thallium flux FluoZin-2 fluorescence | AID 1456, 2008 | 190,000 compounds, 2.2% hits;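 active means thallium flux slope and its plate-corrected score both differing from the plate sample mean at a set confidence after two filtering rounds, in either direction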;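 further: slope of fluorescence scaled to starting intensity during 10 to 20 s after thallium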
# Target sequence (Q9H2X9 whole entry, looked up): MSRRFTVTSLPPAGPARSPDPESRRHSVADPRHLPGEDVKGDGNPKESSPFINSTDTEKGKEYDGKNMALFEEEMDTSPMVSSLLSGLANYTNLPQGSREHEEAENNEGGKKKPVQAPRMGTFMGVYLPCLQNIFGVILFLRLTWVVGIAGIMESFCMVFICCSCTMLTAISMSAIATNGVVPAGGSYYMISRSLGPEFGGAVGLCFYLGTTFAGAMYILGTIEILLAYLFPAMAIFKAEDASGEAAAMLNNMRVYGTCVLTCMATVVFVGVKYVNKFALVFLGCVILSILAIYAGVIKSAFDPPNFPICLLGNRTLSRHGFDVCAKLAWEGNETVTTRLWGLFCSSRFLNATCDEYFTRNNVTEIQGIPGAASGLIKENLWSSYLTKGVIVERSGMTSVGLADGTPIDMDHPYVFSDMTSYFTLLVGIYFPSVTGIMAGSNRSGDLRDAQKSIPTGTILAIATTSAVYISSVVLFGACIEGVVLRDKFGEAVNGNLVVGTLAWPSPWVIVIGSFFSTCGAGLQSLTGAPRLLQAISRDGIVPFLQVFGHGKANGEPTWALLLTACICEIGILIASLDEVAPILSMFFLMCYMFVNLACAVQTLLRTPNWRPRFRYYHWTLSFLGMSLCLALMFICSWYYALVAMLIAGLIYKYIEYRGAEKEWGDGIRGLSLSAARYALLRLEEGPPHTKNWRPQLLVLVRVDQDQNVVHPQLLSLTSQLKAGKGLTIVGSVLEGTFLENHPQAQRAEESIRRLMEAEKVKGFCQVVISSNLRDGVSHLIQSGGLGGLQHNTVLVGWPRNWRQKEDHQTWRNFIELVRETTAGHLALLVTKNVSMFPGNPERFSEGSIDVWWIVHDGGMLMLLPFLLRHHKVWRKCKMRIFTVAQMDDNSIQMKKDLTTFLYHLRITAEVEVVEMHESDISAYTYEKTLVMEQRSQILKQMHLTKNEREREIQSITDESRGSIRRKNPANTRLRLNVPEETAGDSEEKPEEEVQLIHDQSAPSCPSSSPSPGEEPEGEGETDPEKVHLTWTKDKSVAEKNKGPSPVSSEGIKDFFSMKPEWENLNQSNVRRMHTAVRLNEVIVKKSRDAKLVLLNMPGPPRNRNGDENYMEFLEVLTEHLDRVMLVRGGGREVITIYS
# KCC2 secondary: KCC2 modulators in sodium-free buffer, confirmation, cell-based, HEK293 KCC2, thallium flux, secondary assay | shares compounds with KCC2 mod | FluoZin2 fluorescence; stronger effect = higher value | normalised thallium flux (F/F0 slope) at 10 µM | 3,700 compounds, 15% hits;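 active means thallium flux slope above the same plate's solvent-only control mean plus 3 SD; inconclusive means the two replicate wells disagree; inactive means no significant difference from solvent-only control wells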
# KCC2 bumet counter: thallium flux persisting under bumetanide in KCC2 cells, confirmation, counter-screen for KCC2 modulator project, cell-based, HEK293 KCC2, FluoZin2, secondary assay 3 | shares compounds with KCC2 mod | HEK293-KCC2 + bumetanide/ouabain; stronger effect = higher value | normalized thallium flux at 10 µM | 3,700 compounds, 49% hits;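 active means thallium entry rate above the same plate's blocked-transporter control wells by more than 3 SD; inconclusive means the two repeat wells disagree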;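 further: raw slope of fluorescence over initial fluorescence between 10 and 20 s after thallium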
# KCC2 secondary2: KCC2 modulators without ouabain present, confirmation, cell-based, HEK293 KCC2, thallium flux, FluoZin2, secondary assay 2 | thallium flux FluoZin2 fluorescence; actives lie on both sides; F/F0 rise rate, 10–20 s post-thallium | 3,700 compounds, 23% hits | shares compounds with KCC2 mod | normalized thallium flux at 10 µM;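 active means thallium flux slope more than 3 SD above or below the plate's solvent-only control mean, mostly below; inconclusive means the two repeat wells disagreed; inactive means no significant shift from solvent-only controls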;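 further: raw slope with 0.1% DMSO as baseline and bumetanide as block control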
# HEK293 Tl flux: thallium flux modulation in parental HEK cells, confirmation, counter-screen for KCC2 modulator project, cell-based, counterscreen 1 | 3,700 compounds, 46% hits | HEK293 parental cells, thallium flux FluoZin2, ouabain; baseline-ratio fluorescence slope, 10–20 s after thallium | thallium flux rate (normalised fluorescence) at 10 µM | AID 1716, 2009 | shares compounds with KCC2 mod;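 active means thallium flux rate significantly above the same plate's solvent-only control wells, beyond their mean plus 3 SD; inconclusive means the two replicate wells gave conflicting results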
# KCC2 retest ouab: KCC2 inhibitors and activators, ouabain retest, confirmation, HEK-KCC2 cells; shares compounds with KCC2 mod; HEK293-KCC2, thallium flux FluoZin2 fluorescence; bidirectional: low = inhibitor, high = activator; raw Tl+ flux slope (below DMSO = inhibition, above = activation) at 10 µM; 3,700 compounds, 48% hits;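 active means thallium flux slope beyond 3 SD from same-plate DMSO control mean in most replicates, usually higher, sometimes lower; inconclusive means repeat tests gave conflicting results; inactive means no significant difference from controls in most replicates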;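 further: slope of initial-normalized fluorescence between seconds 10 and 20 after thallium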
# HEK293 Tl flux2: native HEK Tl+ uptake effects, second counter-screen – HEK cells, counterscreen 2, counter-screen for KCC2 modulator project, confirmation. shares compounds with KCC2 mod. HEK293 parental, thallium flux FluoZin-2 fluorescence slope. thallium flux slope at 10 µM. 3,700 compounds, 33% hits. AID 1718, 2009;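 active means thallium flux slope above the same plate's solvent-control mean plus 3 SD in both duplicate wells; inconclusive means duplicate wells that disagreed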;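 further: run without ouabain in cells lacking the KCC2 cotransporter; slope of fluorescence scaled to its starting value between 10 and 20 s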
# * marks the source's active call; other numbers are inactive results; i = inactive; ? = inconclusive; · = no result shown.
SMILES,Rad51 HR inh,CHT PAM,CHT block,KCC2 mod,KCC2 secondary,KCC2 bumet counter,KCC2 secondary2,HEK293 Tl flux,KCC2 retest ouab,HEK293 Tl flux2
C=CCN1C(=O)/C(=C/c2ccc(OC(C)=O)c(OCC)c2[N+](=O)[O-])SC1=S,-28,·,·,-3.4*,0.0058*,0.0067,0.031,0.005*,?,0.01
O=C(O)CC/C(=N\Nc1ccc(S(=O)(=O)N2CCCC2)cc1[N+](=O)[O-])c1cccs1,-2,·,·,-0.91,·,·,·,·,·,·
COCCCNC(=O)C(C#N)c1nc2ccccc2nc1N1CCCC1 (stereo not drawn),-12,i,i,-1.1,?,-0.00027*,0.019*,0.0053*,0.013*,?
Cc1cccc(NC(=O)Nc2ccc(C)c(C)c2)n1,-1,i,i,5.7*,0.0092,0.0054,0.038,0.0074,0.021,0.011
CCOC(=O)CN1N=C(c2ccc(Cl)cc2)CCC1=O,·,i,i,·,·,·,·,·,·,·
CCOC(=O)c1sc(Nc2nc3c(OC)cccc3s2)nc1C,-2,i,i,26*,0.0082,0.012*,0.041*,0.025*,0.038*,0.018*
O=C(CSc1ncnc2c(-c3ccc(Cl)cc3)nsc12)c1ccccc1,2,i,i,·,0.014*,0.028*,0.029,0.018*,?,0.01*
Cc1ccc(/C=N/n2c(-c3cccnc3)n[nH]c2=S)o1,11,i,i,1.6,·,·,·,·,·,·
Cc1cccc(NC2=NC(=S)N(c3ccc(C(=O)O)cc3)C23CCCCC3)c1,·,i,i,-0.0065,·,·,·,·,·,·
Cc1sc2ncnc(SC(C)C#N)c2c1C (stereo not drawn),-7,i,i,3.8*,?,0.026*,0.029,0.01*,?,?
COc1ccccc1NC(=S)N/N=C/c1ccc(O)cc1,·,i,i,-0.6,·,·,·,·,·,·
COc1ccc(C2=CC(=O)OC3(CCCC3)O2)cc1,6,i,i,·,·,·,·,·,·,·
CCOc1ccc2c(c1)C(=NNC(=O)c1ccncc1)c1cc(OCC)ccc1-2,-11,i,i,30*,0.015*,0.033*,0.032,0.018*,0.079*,0.012*
Cc1ccc(Cc2cnc(N3C(=N)SC(C)C3=O)s2)cc1 (stereo not drawn),6,i,i,11*,0.012,0.03*,0.035,0.018*,0.03*,0.011
Cc1cc(C)c(NC(=O)Cn2cc3c(n2)CCCC3)c(C)c1,-1,i,i,0.39,·,·,·,·,·,·
O=C(COc1ccccc1)NC(=S)Nc1ccc2c3c(cccc13)CC2,-4,i,i,·,·,·,·,·,·,·
C=CCn1c(CNC(=O)c2cccs2)nnc1SCC(=O)c1ccc(Br)cc1,5,i,i,-5.1*,0.0078,0.0051,0.031,0.0065,0.037*,0.01
COc1ccc(S(=O)(=O)N2CCC(C(=O)N3CCc4ccccc4C3)CC2)cc1C,-5,i,i,-3.5*,0.007,0.0049,0.024*,0.0076,0.015*,0.01
Cc1ccc(C)c(NC(=O)CN(C)C(=O)c2sccc2C)c1,·,i,i,·,·,·,·,·,·,·
O=C(O)c1ccccc1-c1ccccc1C(=O)Nc1cccc(-c2nc3ccccc3o2)c1,0,i,i,-5.8*,0.0064,0.0057*,0.026*,?,0.013*,?
O=C(Cn1ccc2ccccc2c1=O)NCCC(=O)N1CCN(c2cccc(Cl)c2)CC1,0,i,i,-2.8*,0.0073,0.0066,0.034,0.0073,?,0.011
CCC(C(=O)Nc1ccsc1C(=O)OC)c1ccccc1 (stereo not drawn),8,i,i,-3.2*,0.009,0.0056,0.035,?,?,0.011
COc1ccc(S(=O)(=O)NCCc2c[nH]c3ccc(C)cc23)cc1,·,i,i,·,·,·,·,·,·,·
COC(=O)c1sccc1NC(=S)N1CCC(C)CC1,-2,i,i,·,0.0081,0.0049,0.027,0.0074,0.018,0.0096
Cc1occc1C(=O)NNC(=O)C1CC1,2,i,i,-0.49,·,·,·,·,·,·
SMILES,Rad51 HR inh,CHT PAM,CHT block,KCC2 mod,KCC2 secondary,KCC2 bumet counter,KCC2 secondary2,HEK293 Tl flux,KCC2 retest ouab,HEK293 Tl flux2
CC(C)COc1nc2ccccc2nc1C(C#N)C(=O)NC1CCCCC1 (stereo not drawn),2,i,i,·,0.0093,0.0058,0.03,0.0073,0.018,0.012
COc1ccccc1/C=C(\NC(=O)c1ccc(OC)c(OC)c1)C(=O)Nc1cc([N+](=O)[O-])ccc1C,7,i,i,5.2*,0.015,0.0045,0.028,0.0068,0.017,0.0095
O=C(Cn1cnc2c(nnn2Cc2ccc(F)cc2)c1=O)N1CCN(c2ccccc2)CC1,·,i,i,·,0.0068,0.0044,0.024*,0.0076,?,0.011
CN1CCN(Cc2c(O)ccc3occ(C(=O)c4ccccc4)c23)CC1,-8,i,i,·,·,·,·,·,·,·
COc1ccccc1C(=O)NNC1=C(C(=O)C(F)(F)F)CCC1,-2,i,i,4.9*,0.018,0.044*,0.043*,0.038*,0.041*,0.036*
CCCCCC(=O)NNC(=O)c1c(O)c2ccccc2n(CC)c1=O,1,i,i,3.5*,0.0062,0.014*,0.033,0.013*,?,0.015*
O=C(Nc1nc(-c2cccs2)cs1)c1ccco1,5,i,i,-0.79,·,·,·,·,·,·
CCOc1cccc(C2C(C(=O)c3ccco3)=C(O)C(=O)N2Cc2ccncc2)c1 (stereo not drawn),-4,i,i,2.8,·,·,·,·,·,·
CCc1cc2c(SCC(=O)C(C#N)=C3N(C)c4ccccc4N3C)ncnc2s1,-4,i,i,·,0.0079,0.0095*,0.03,0.007,0.015,0.0098
